This is an account of results in ChEMBL document CHEMBL4613280, “Development of Pyrazolo[3,4-d]pyrimidine Kinase Inhibitors as Potential Clinical Candidates for Glioblastoma Multiforme” (ACS Med Chem Lett, 2020).

SMILES strings stand for the structures. Active and inactive are the calls of the source. The calls are words filed in the database; no cut-off is given here.

Test [1] is filed under the species Homo sapiens. Put plainly: Induction of apoptosis in human GIN8 cells assessed as increase in caspase 3/7 activation at 10 uM measured after 48 hrs by CellEvent caspase 3/7 probe based fluorescence analysis. The format is functional, cell-based. The gist of the method:
(§1)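 Patient-derived GBM cells were exposed to compound diluted in DMEM containing 10% FBS for 48 h. Activated effector caspases-3/7 were then detected with the CellEvent caspase-3/7 fluorescent probe. Data are mean ± SEM of n = 3. Significance was tested by two-way ANOVA with Dunnett's multiple comparisons test.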

The species named for test [2] is Homo sapiens. Briefly: Induction of apoptosis in human GIN28 cells assessed as increase in caspase 3/7 activation at 10 uM measured after 48 hrs by CellEvent caspase 3/7 probe based fluorescence analysis. It counts as functional, cell-based. In short, it runs like this:
as §1

Test [3] is filed under the species Homo sapiens. Briefly: Induction of apoptosis in human GCE28 cells assessed as increase in caspase 3/7 activation at 10 uM measured after 48 hrs by CellEvent caspase 3/7 probe based fluorecence analysis. The format is functional, cell-based. The gist of the method:
as §1

Test [4] can be described thus: Cytotoxicity against human GIN8 cells derived from invasive region of GBM patient assessed as reduction in cell viability measured after 48 hrs by Prestoblue assay. It counts as functional, cell-based. The gist of the method: (§2)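 Compounds diluted in DMEM containing 10% FBS and applied for 48 h. Viability read by PrestoBlue. IC50 calculated from three independent experiments, mean ± SE. Two-way ANOVA with Dunnett's multiple comparisons test.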

The nature of test [5]: Cytotoxicity against human GIN28 cells derived from invasive region of GBM patient assessed as reduction in cell viability measured after 48 hrs by Prestoblue assay. The format is functional, cell-based. The gist of the method: as §2
Test [6] in a line: Cytotoxicity against human GCE28 cells derived from central tumor core of GBM patient assessed as reduction in cell viability measured after 48 hrs by Prestoblue assay. It counts as functional, cell-based. The gist of the method: as §2
The nature of test [7]: Synergistic cytotoxicity against human GIN8 cells assessed as combination index measured after 48 hrs in presence of N-(3-bromophenyl)-1-(2-chloro-2-phenylethyl)-6-(2-morpholinoethylsulfanyl)pyrazolo[3,4-d]pyrimidin-4-amine by Chou-Talalay assay. The format is functional. The gist of the method:
(§3)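 Two kinase inhibitors were combined at a 1:1 molar ratio, diluted in DMEM with 10% FBS, and incubated with the GBM cells for 48 h. Viability was read by PrestoBlue. Combination index values were calculated from three independent IC50 experiments (n = 3) and are reported as mean ± SD.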

A short description of test [8]: Synergistic cytotoxicity against human GIN28 cells assessed as combination index measured after 48 hrs in presence of N-(3-bromophenyl)-1-(2-chloro-2-phenylethyl)-6-(2-morpholinoethylsulfanyl)pyrazolo[3,4-d]pyrimidin-4-amine by Chou-Talalay assay. It counts as functional. The gist of the method: as §3
The nature of test [9]: Synergistic cytotoxicity against human GCE28 cells assessed as combination index measured after 48 hrs in presence of N-(3-bromophenyl)-1-(2-chloro-2-phenylethyl)-6-(2-morpholinoethylsulfanyl)pyrazolo[3,4-d]pyrimidin-4-amine by Chou-Talalay assay. The format is functional. The gist of the method: (§4)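 Each drug pair dosed at a 1:1 molar ratio on the GBM lines and incubated 48 h. CI computed from three independent IC50 experiments (n = 3), reported as mean ± SD.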

Test [10] in a line: Antagonistic cytotoxicity against human GIN8 cells assessed as combination index measured after 48 hrs in presence of 2-[[4-(2-phenylethylamino)-1-[styryl]pyrazolo[3,4-d]pyrimidin-6-yl]amino]ethanol by Chou-Talalay assay. The format is functional. In short, it runs like this: as §4
A short description of test [11]: Synergistic cytotoxicity against human GIN28 cells assessed as combination index measured after 48 hrs in presence of 2-[[4-(2-phenylethylamino)-1-[styryl]pyrazolo[3,4-d]pyrimidin-6-yl]amino]ethanol by Chou-Talalay assay. The format is functional. The gist of the method: as §4
Test [12] is described as follows: Synergistic cytotoxicity against human GCE28 cells assessed as combination index measured after 48 hrs in presence of 2-[[4-(2-phenylethylamino)-1-[styryl]pyrazolo[3,4-d]pyrimidin-6-yl]amino]ethanol by Chou-Talalay assay. The format is functional. In short, it runs like this:
as §4

For test [13], the target named is Serine/threonine-protein kinase Sgk1 (Homo sapiens, UniProt O00141, S422D). Briefly: Inhibition of human N-terminal His6-tagged N-truncated human SGK1 harboring S422D mutant expressed in Sf21 cells using Sgktide-peptide as substrate in presence of [gamma-32P]ATP by scintillation counting method.
Serine/threonine-protein kinase Sgk1, sequence (O00141 whole entry S422D, the tested form may be a part): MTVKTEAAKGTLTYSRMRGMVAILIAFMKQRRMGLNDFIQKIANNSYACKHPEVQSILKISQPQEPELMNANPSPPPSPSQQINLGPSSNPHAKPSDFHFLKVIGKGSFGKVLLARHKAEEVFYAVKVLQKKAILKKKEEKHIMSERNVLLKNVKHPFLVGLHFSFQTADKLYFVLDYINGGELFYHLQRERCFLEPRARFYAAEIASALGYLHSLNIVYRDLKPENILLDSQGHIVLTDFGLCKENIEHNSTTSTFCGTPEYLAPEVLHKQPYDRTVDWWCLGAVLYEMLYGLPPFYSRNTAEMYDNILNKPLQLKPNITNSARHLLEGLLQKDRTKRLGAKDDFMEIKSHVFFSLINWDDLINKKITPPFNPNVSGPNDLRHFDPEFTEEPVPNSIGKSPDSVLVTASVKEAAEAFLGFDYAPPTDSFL
For test [14], the species on record is Homo sapiens. Put plainly: Induction of apoptosis in human GIN8 cells assessed as increase in caspase 3/7 activation at 12.5 uM measured after 48 hrs by CellEvent caspase 3/7 probe based fluorescence analysis. It counts as functional, cell-based. In short, it runs like this: (§5)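 Cells exposed 48 h to compounds diluted in 10% FBS DMEM. Activated caspase-3/7 detected with the CellEvent probe. Staurosporine 10.0 μM served as reference inducer. Mean ± SEM (n = 3). Two-way ANOVA with Dunnett's test.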

For test [15], the species on record is Homo sapiens. Briefly: Induction of apoptosis in human GIN28 cells assessed as increase in caspase 3/7 activation at 12.5 uM measured after 48 hrs by CellEvent caspase 3/7 probe based fluorescence analysis. It counts as functional, cell-based. The gist of the method:
as §5

The species named for test [16] is Homo sapiens. Briefly: Induction of apoptosis in human GCE28 cells assessed as increase in caspase 3/7 activation at 12.5 uM measured after 48 hrs by CellEvent caspase 3/7 probe based fluorescence analysis. It counts as functional, cell-based. The gist of the method: as §5
Test [17] is described as follows: Synergistic cytotoxicity against human GIN28 cells assessed as combination index measured after 48 hrs in presence of 3-(4-chlorophenyl)-1-(2-chloro-2-phenylethyl)pyrazolo[3,4-d]pyrimidin-4-amine by Chou-Talalay assay. It counts as functional. In short, it runs like this:
as §4

The nature of test [18]: Synergistic cytotoxicity against human GCE28 cells assessed as combination index measured after 48 hrs in presence of 3-(4-chlorophenyl)-1-(2-chloro-2-phenylethyl)pyrazolo[3,4-d]pyrimidin-4-amine by Chou-Talalay assay. It counts as functional. The gist of the method: as §4
Test [19] can be described thus: Antagonistic cytotoxicity against human GIN8 cells assessed as combination index measured after 48 hrs in presence of 3-(4-chlorophenyl)-1-(2-chloro-2-phenylethyl)pyrazolo[3,4-d]pyrimidin-4-amine by Chou-Talalay assay. The format is functional. In short, it runs like this: as §4
A short description of test [20]: Additive cytotoxicity against human GIN8 cells assessed as combination index measured after 48 hrs in presence of N-(3-bromophenyl)-1-(2-chloro-2-phenylethyl)6(2morpholinoethylsulfanyl)pyrazolo[3,4-d]pyrimidin-4-amine by Chou-Talalay assay. The format is functional. The gist of the method: as §4
The nature of test [21]: Additive cytotoxicity against human GIN28 cells assessed as combination index measured after 48 hrs in presence of N-(3-bromophenyl)-1-(2-chloro-2-phenylethyl)6(2morpholinoethylsulfanyl)pyrazolo[3,4-d]pyrimidin-4-amine by Chou-Talalay assay. The format is functional. The gist of the method: as §4
The nature of test [22]: Additive cytotoxicity against human GCE28 cells assessed as combination index measured after 48 hrs in presence of N-(3-bromophenyl)-1-(2-chloro-2-phenylethyl)6(2morpholinoethylsulfanyl)pyrazolo[3,4-d]pyrimidin-4-amine by Chou-Talalay assay. It counts as functional. The gist of the method:
as §4

Consider `CN[C@@H]1C[C@H]2O[C@@](C)([C@@H]1OC)n1c3ccccc3c3c4c(c5c6ccccc6n2c5c31)C(=O)NC4`, for which the outcome in the test filed under Homo sapiens [1], in the test listed under Homo sapiens [2] and in the test listed under Homo sapiens [3] was Active.

Consider `Nc1ncnc2c1c(-c1ccc(Cl)cc1)nn2CC(Cl)c1ccccc1` (stereo not given), for which the figures for the IC50 in test [4], in [5] and in test [6] were 54.7 µM, 49.8 µM and 47.6 µM, respectively. Also, the CI came to 0.53 in test [7]; 0.76 in test [8]; 0.88 in [9]; 1.13 in test [10]; 0.57 in test [11]; 0.46 in [12].

With `OCCNc1nc(NCCc2ccccc2)c2cnn(/C=C/c3ccccc3)c2n1`, in test [13], the Ki is 0.6 µM. For the same molecule, the concentration for half-maximal inhibition (IC50) in test [4] was determined as 10.5 µM; in test [5], 14.4 µM; in test [6], 10.7 µM. Further, the outcome in the test listed under Homo sapiens [14] and in the test filed under Homo sapiens [16] was Active. Moreover, in the test listed under Homo sapiens [15], the result was inactive. For the same molecule, the CI was 0.57 in [17]; 0.46 in [18]; 1.13 in [19]; 0.99 in [20]; 0.9 in test [21]; 0.97 in test [22].
